ChEMBL document CHEMBL3102784, “Salicylanilide diethyl phosphates: synthesis, antimicrobial activity and cytotoxicity” (Bioorg Med Chem, 2014)
Converted amounts (≈) assume the structure as drawn. The source made the active and inactive calls. The rule behind the calls is not given here.

Experiments:
[1] = system: Staphylococcus aureus; experiment: Antibacterial activity against methicillin-resistant Staphylococcus aureus H 5996/08 after 48 hrs by broth microdilution method; type: functional; details: H 5996/08, 48 h
Procedure, shortened: (§1)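 Broth microdilution in Mueller–Hinton broth, compounds dissolved in DMSO, tested over a dilution series from 500 downward. MIC taken as ≥95% growth reduction (IC95) versus drug-free control. Benzylpenicillin comparator. Readings at 24 and 48 h.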

[2] = system: Trichophyton mentagrophytes; experiment: Antifungal activity against Trichophyton mentagrophytes 445 after 120 hrs by broth microdilution method; type: functional; details: Trichophyton mentagrophytes, 445, 120 h
Procedure, shortened: (§2)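 Filamentous dermatophyte tested by broth microdilution in RPMI 1640 with glutamine, fluconazole as reference. Value expressed as IC50 relative to growth control. Read at 72 and 120 h.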

[3] = system: Mycobacterium kansasii; experiment: Antimycobacterial activity against Mycobacterium kansasii My 235/80 after 7 days; type: functional; details: My 235/80, 168 h
Procedure, shortened: (§3)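 Micromethod MIC in Šula's semisynthetic medium at 37 °C. Compounds added in DMSO at 1000 down to 0.032 µmol/L. Isoniazid standard in sterile water at 0.5–250 µmol/L. Inocula: H37Rv 10^3, M. avium 10^5, M. kansasii 10^4. Read at 14 and 21 d, plus 7 d for M. kansasii.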

[4] = system: Trichophyton mentagrophytes; experiment: Antifungal activity against Trichophyton mentagrophytes 445 after 72 hrs by broth microdilution method; type: functional; details: Trichophyton mentagrophytes, 445, 72 h; procedure, shortened: as §2
[5] = system: Trichosporon asahii; experiment: Antifungal activity against Trichosporon asahii 1188 after 24 hrs by broth microdilution method; type: functional; details: Trichosporon asahii, 1188, 24 h
Procedure, shortened: (§4)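 Broth microdilution in RPMI 1640 with glutamine, fluconazole as reference. For yeasts, MIC is ≥80% growth reduction (IC80) versus control. For filamentous fungi, the value is expressed as IC50. Readings at 24 and 48 h.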

[6] = system: Staphylococcus aureus; experiment: Antibacterial activity against methicillin-resistant Staphylococcus aureus H 5996/08 after 24 hrs by broth microdilution method; type: functional; details: H 5996/08, 24 h; procedure, shortened: as §1
[7] = system: Enterococcus sp.; experiment: Antibacterial activity against Enterococcus sp. J 14365/08 at 500 micromol/L after 24 to 48 hrs by broth microdilution method; type: functional, organism-based; procedure, shortened: as §1
[8] = system: Mycobacterium tuberculosis; experiment: Antimycobacterial activity against Mycobacterium tuberculosis H37Rv My 331/88 after 21 days; type: functional; details: H37Rv My 331/88, 504 h; procedure, shortened: as §3
[9] = system: Pseudomonas aeruginosa; experiment: Antibacterial activity against Pseudomonas aeruginosa CCM 1961 at 500 micromol/L after 24 to 48 hrs by broth microdilution method; type: functional, organism-based; procedure, shortened: as §1
[10] = system: Aspergillus fumigatus; experiment: Antifungal activity against Aspergillus fumigatus 231 after 48 hrs by broth microdilution method; type: functional; details: Aspergillus fumigatus, 231, 48 h; procedure, shortened: as §4
[11] = system: Mycobacterium kansasii; experiment: Antimycobacterial activity against Mycobacterium kansasii 6509/96 after 21 days; type: functional; details: 6509/96, 504 h; procedure, shortened: as §3
[12] = system: Mycobacterium kansasii; experiment: Antimycobacterial activity against Mycobacterium kansasii 6509/96 after 7 days; type: functional; details: 6509/96, 168 h; procedure, shortened: as §3
[13] = system: Candida tropicalis; experiment: Antifungal activity against Candida tropicalis 156 at 500 micromol/L after 24 to 48 hrs by broth microdilution method; type: functional, organism-based; procedure, shortened: as §4
[14] = system: Staphylococcus aureus; experiment: Antibacterial activity against Staphylococcus aureus CCM 4516/08 after 24 hrs by broth microdilution method; type: functional; details: CCM 4516/08, 24 h; procedure, shortened: as §1
[15] = system: Lichtheimia corymbifera; experiment: Antifungal activity against Absidia corymbifera 272 after 48 hrs by broth microdilution method; type: functional; details: Lichtheimia corymbifera, 272, 48 h; procedure, shortened: as §4
[16] = system: Candida albicans; experiment: Antifungal activity against Candida albicans ATCC 44859 after 24 hrs by broth microdilution method; type: functional; details: ATCC 44859, 24 h; procedure, shortened: as §4
[17] = system: Nakaseomyces glabratus; experiment: Antifungal activity against Candida glabrata 20/I at 500 micromol/L after 24 to 48 hrs by broth microdilution method; type: functional, organism-based; procedure, shortened: as §4
[18] = system: Pichia kudriavzevii; experiment: Antifungal activity against Candida krusei E28 after 48 hrs by broth microdilution method; type: functional; details: E28, 48 h; procedure, shortened: as §4
[19] = system: Mycobacterium tuberculosis; experiment: Antimycobacterial activity against Mycobacterium tuberculosis H37Rv My 331/88 after 14 days; type: functional; details: H37Rv My 331/88, 336 h; procedure, shortened: as §3
[20] = system: Pichia kudriavzevii; experiment: Antifungal activity against Candida krusei E28 after 24 hrs by broth microdilution method; type: functional; details: E28, 24 h; procedure, shortened: as §4
[21] = system: Lichtheimia corymbifera; experiment: Antifungal activity against Absidia corymbifera 272 after 24 hrs by broth microdilution method; type: functional; details: Lichtheimia corymbifera, 272, 24 h; procedure, shortened: as §4
[22] = system: Aspergillus fumigatus; experiment: Antifungal activity against Aspergillus fumigatus 231 after 24 hrs by broth microdilution method; type: functional; details: Aspergillus fumigatus, 231, 24 h; procedure, shortened: as §4
[23] = system: Candida albicans; experiment: Antifungal activity against Candida albicans ATCC 44859 after 48 hrs by broth microdilution method; type: functional; details: ATCC 44859, 48 h; procedure, shortened: as §4
[24] = system: Mycobacterium kansasii; experiment: Antimycobacterial activity against Mycobacterium kansasii My 235/80 after 21 days; type: functional; details: My 235/80, 504 h; procedure, shortened: as §3
[25] = system: Klebsiella pneumoniae; experiment: Antibacterial activity against ESBL-positive Klebsiella pneumoniae J 14368/08 at 500 micromol/L after 24 to 48 hrs by broth microdilution method; type: functional, organism-based; procedure, shortened: as §1
[26] = system: Mycobacterium kansasii; experiment: Antimycobacterial activity against Mycobacterium kansasii 6509/96 after 14 days; type: functional; details: 6509/96, 336 h; procedure, shortened: as §3
[27] = system: Mycobacterium kansasii; experiment: Antimycobacterial activity against Mycobacterium kansasii My 235/80 after 14 days; type: functional; details: My 235/80, 336 h; procedure, shortened: as §3
[28] = system: Staphylococcus aureus; experiment: Antibacterial activity against Staphylococcus aureus CCM 4516/08 after 48 hrs by broth microdilution method; type: functional; details: CCM 4516/08, 48 h; procedure, shortened: as §1
[29] = system: Trichosporon asahii; experiment: Antifungal activity against Trichosporon asahii 1188 after 48 hrs by broth microdilution method; type: functional; details: Trichosporon asahii, 1188, 48 h; procedure, shortened: as §4
[30] = system: Klebsiella pneumoniae; experiment: Antibacterial activity against Klebsiella pneumoniae D 11750/08 at 500 micromol/L after 24 to 48 hrs by broth microdilution method; type: functional, organism-based; procedure, shortened: as §1
[31] = system: Staphylococcus epidermidis; experiment: Antibacterial activity against Staphylococcus epidermidis H 6966/08 after 24 hrs by broth microdilution method; type: functional; details: H 6966/08, 24 h; procedure, shortened: as §1
[32] = system: Staphylococcus epidermidis; experiment: Antibacterial activity against Staphylococcus epidermidis H 6966/08 after 48 hrs by broth microdilution method; type: functional; details: H 6966/08, 48 h; procedure, shortened: as §1
[33] = system: HepG2; experiment: Cytotoxicity against human HepG2 cells after 24 hrs by CellTiter assay; type: cell-based; details: HepG2, 24 h
Procedure, shortened: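 HepG2 cells (passage 27–33) in MEM with 10% FBS, L-glutamine and NEAA, seeded at 1×10^4 per well. Treated next day with compounds at 0.1–100 µM (or 0.1–25 µmol/L), triplicates, <1% DMSO, for 24 h at 37 °C, 5% CO2. MTS reagent added for 2 h, absorbance read at 490 nm. IC50 taken against untreated (100%) and 10% DMSO (0%) controls.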

[34] = system: Escherichia coli; experiment: Antibacterial activity against Escherichia coli CCM 4517 at 500 micromol/L after 24 to 48 hrs by broth microdilution method; type: functional, organism-based; procedure, shortened: as §1
[35] = system: Mycobacterium avium; experiment: Antimycobacterial activity against isoniazid, rifampicin, ethambutol and ofloxacin-resistant Mycobacterium avium My 330/88 after 21 days; type: functional; details: My 330/88, 504 h; procedure, shortened: as §3
[36] = system: Mycobacterium avium; experiment: Antimycobacterial activity against isoniazid, rifampicin, ethambutol and ofloxacin-resistant Mycobacterium avium My 330/88 after 14 days; type: functional; details: My 330/88, 336 h; procedure, shortened: as §3

Row | Structure (SMILES) | MIC95 [1] | MIC50 [2] | MIC [3] | MIC50 [4] | MIC80 [5] | MIC95 [6] | Activity [7] | MIC [8] | Activity [9] | MIC50 [10] | MIC [11] | MIC [12] | Activity [13] | MIC95 [14] | MIC50 [15] | MIC80 [16] | Activity [17] | MIC80 [18] | MIC [19] | MIC80 [20] | also measured
1 | CCOP(=O)(OCC)Oc1ccc(Cl)cc1C(=O)Nc1cccc(C(F)(F)F)c1 | 500 µM (≈ 226 µg/mL) | > 500 µM | 8 µM (≈ 3.61 µg/mL) | > 500 µM | > 500 µM | 500 µM (≈ 226 µg/mL) | inactive | 2 µM (≈ 0.904 µg/mL) | inactive | > 500 µM | 8 µM (≈ 3.61 µg/mL) | 8 µM (≈ 3.61 µg/mL) | inactive | > 500 µM | > 500 µM | > 500 µM | inactive | > 500 µM | 2 µM (≈ 0.904 µg/mL) | > 500 µM | MIC50 [21]: > 500 µM; MIC50 [22]: > 500 µM; MIC80 [23]: > 500 µM; MIC [24]: 8 µM (≈ 3.61 µg/mL); Activity [25]: inactive; MIC [26]: 8 µM (≈ 3.61 µg/mL); MIC [27]: 8 µM (≈ 3.61 µg/mL); MIC95 [28]: > 500 µM; MIC80 [29]: > 500 µM; Activity [30]: inactive; MIC95 [31]: 250 µM (≈ 113 µg/mL); MIC95 [32]: > 500 µM; IC50 [33]: 5.68 µM; Activity [34]: inactive; MIC [35]: 16 µM (≈ 7.23 µg/mL); MIC [36]: 16 µM (≈ 7.23 µg/mL)
2 | CCOP(=O)(OCC)Oc1cc(Cl)ccc1C(=O)Nc1cccc(Br)c1 | 500 µM (≈ 231 µg/mL) | > 500 µM | 4 µM (≈ 1.85 µg/mL) | > 500 µM | > 500 µM | 250 µM (≈ 116 µg/mL) | inactive | 4 µM (≈ 1.85 µg/mL) | inactive | > 500 µM | 8 µM (≈ 3.7 µg/mL) | 8 µM (≈ 3.7 µg/mL) | inactive | 125 µM (≈ 57.8 µg/mL) | > 500 µM | > 500 µM | inactive | > 500 µM | 4 µM (≈ 1.85 µg/mL) | > 500 µM | MIC50 [21]: > 500 µM; MIC50 [22]: > 500 µM; MIC80 [23]: > 500 µM; MIC [24]: 8 µM (≈ 3.7 µg/mL); Activity [25]: inactive; MIC [26]: 8 µM (≈ 3.7 µg/mL); MIC [27]: 8 µM (≈ 3.7 µg/mL); MIC95 [28]: 500 µM (≈ 231 µg/mL); MIC80 [29]: > 500 µM; Activity [30]: inactive; MIC95 [31]: 125 µM (≈ 57.8 µg/mL); MIC95 [32]: 250 µM (≈ 116 µg/mL); IC50 [33]: 8.07 µM; Activity [34]: inactive; MIC [35]: 16 µM (≈ 7.4 µg/mL); MIC [36]: 16 µM (≈ 7.4 µg/mL)
